Compound activity: PubChem, several laboratories
In the library only some 3.1% were active in any assay of this set; here they are far more common.
MEKK3 PB1 HTS: raises or lowers MEK5 binding to the human MEKK3 PB1 domain | 290,000 tested, 1.4% active | bead-based flow cytometry, Alexa488-MEK5 binding to MEKK3; actives lie on both sides; 0 = blocked by unlabeled MEK5, 100 = vehicle | binding response (% of control), % at 10 µM;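 active means binding response more than 3 SD above or below the average of its plate-row segment, actives on both sides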;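 further: Alexa488 bead fluorescence after subtracting the streptavidin-only scavenger bead signal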
PREPL inh: inhibits the human prolyl oligopeptidase-like enzyme; recombinant PREPL, fluorescence polarization activity-based probe; 320,000 tested, 0.68% active; AID 2751; inhibition, % at 5.96 µM; Q4J6C6; in the data active means inhibition above about 43%;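 further: 0% = enzyme with DMSO and 100% = wells lacking enzyme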
UBC13 polyUb: inhibitors of human UBC13 polyubiquitin chain formation. P61088. TR-FRET. inhibition, % at 20 µM. 330,000 tested, 0.47% active. AID 485273; in the data active means inhibition above about 45%, passing the limit was not always enough
MEKK2 mut-MEK5: signal of MEK5 binding to mutant human MEKK2 PB1 domain; bead flow cytometry, Alexa488-MEK5 binding to MEKK2 mutant; percent response, % at 10 µM; 290,000 tested, 0.35% active; in the data active means percent response above about 24%, passing the limit was not always enough
Apaf-1 inh: human Apaf-1 inhibition | O14727 | reconstituted apoptosome caspase-3 activity, DEVD-Rh110 fluorescence | inhibition, % at 20 µM | 330,000 tested, 0.71% active; active means inhibition of at least 40% at 20 µM;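 further: plate controls were DMSO wells for no effect and DEVD-CHO caspase inhibitor wells for full effect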
Target sequence (O14727 whole entry, looked up): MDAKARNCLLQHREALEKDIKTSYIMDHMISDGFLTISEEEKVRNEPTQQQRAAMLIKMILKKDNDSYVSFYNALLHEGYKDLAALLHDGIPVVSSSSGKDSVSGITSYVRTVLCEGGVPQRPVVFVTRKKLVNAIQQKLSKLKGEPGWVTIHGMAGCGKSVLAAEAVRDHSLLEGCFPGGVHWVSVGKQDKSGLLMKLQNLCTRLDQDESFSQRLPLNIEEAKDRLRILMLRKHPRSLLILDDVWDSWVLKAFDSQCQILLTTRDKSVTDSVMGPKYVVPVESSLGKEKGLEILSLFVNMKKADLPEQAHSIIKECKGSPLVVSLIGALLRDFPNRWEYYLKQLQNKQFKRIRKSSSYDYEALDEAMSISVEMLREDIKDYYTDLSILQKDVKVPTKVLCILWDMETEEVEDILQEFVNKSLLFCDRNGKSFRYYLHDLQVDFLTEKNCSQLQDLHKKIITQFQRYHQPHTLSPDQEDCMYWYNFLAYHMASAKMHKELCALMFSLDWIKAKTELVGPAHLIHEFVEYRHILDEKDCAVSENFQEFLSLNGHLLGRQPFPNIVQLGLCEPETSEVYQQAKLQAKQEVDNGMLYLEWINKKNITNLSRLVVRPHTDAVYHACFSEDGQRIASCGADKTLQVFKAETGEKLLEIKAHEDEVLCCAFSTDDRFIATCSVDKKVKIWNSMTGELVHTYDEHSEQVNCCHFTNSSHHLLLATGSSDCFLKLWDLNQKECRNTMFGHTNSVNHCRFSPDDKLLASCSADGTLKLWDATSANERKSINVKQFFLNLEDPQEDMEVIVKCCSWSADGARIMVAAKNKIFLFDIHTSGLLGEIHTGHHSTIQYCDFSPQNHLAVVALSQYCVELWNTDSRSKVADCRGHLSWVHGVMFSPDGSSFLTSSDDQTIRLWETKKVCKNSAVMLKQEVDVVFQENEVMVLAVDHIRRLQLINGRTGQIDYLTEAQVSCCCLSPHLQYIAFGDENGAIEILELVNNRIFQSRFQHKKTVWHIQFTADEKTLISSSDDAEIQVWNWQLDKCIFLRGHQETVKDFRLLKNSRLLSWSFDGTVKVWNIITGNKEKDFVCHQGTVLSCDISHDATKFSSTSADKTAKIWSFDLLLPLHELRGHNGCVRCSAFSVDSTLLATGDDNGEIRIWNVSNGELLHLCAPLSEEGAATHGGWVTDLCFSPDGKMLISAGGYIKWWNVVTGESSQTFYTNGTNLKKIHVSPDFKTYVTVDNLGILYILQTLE
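System: reconstituted apoptosome with Apaf-1, cytochrome c, caspase-9, procaspase-3, dATP; Signal: Rh110 fluorescence intensity; Schedule: 30 min compound preincubation, 50 min activation, room temperature; Reagent: cytochrome c trigger plus (Z-DEVD)2-Rh110 caspase-3 substrate.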
MEKK2wt PB1 HTS: raises or lowers MEK5 binding to wildtype human MEKK2 PB1 domain. Q9Y2U5. bead flow cytometry, Alexa488-MEK5 binding to MEKK2 WT; actives lie on both sides. binding response (% of control), % at 10 µM. 290,000 tested, 1.1% active. AID 1531; in the data active means binding response below about 67% or above about 130%
MEKK2wt confirm: raises or lowers MEK5 binding to wildtype human MEKK2, retest | binding response (% of control), % at 10 µM | 5,900 tested, 2.4% active | shares compounds with MEKK3 PB1 HTS | bead flow cytometry, Alexa488-MEK5 binding to MEKK2 WT; actives lie on both sides; in the data active means binding response below about 16% or above about 210%; inactive means in between
MEKK2mut confirm: signal of MEK5 binding to mutant human MEKK2, retest; shares compounds with MEKK3 PB1 HTS; bead flow cytometry, Alexa488-MEK5 binding to MEKK2 mutant; percent response, % at 10 µM; 5,900 tested, 2% active; in the data active means percent response mostly above about 71%, no sharp cut-off; inactive means mostly below about 38%;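 further: higher means compound restores mutant binding toward wildtype level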
MEKK3 confirm: MEKK3-MEK5 PB1 inhibition, single concentration confirmation; shares compounds with MEKK3 PB1 HTS; bead flow cytometry, Alexa488-MEK5 binding to MEKK3; active compounds read low; binding response (% of control), % at 10 µM; 5,900 tested, 1.8% active; AID 1894;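 active means binding response below 72% of control, or above a set upper limit, though filed actives all read lower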;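 further: 100% = DMSO only wells and 0% = binding blocked by excess unlabeled MEK5; lower values mean stronger disruption of MEK5 binding to MEKK3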
An asterisk follows results filed as active; . = not tested or not shown; [ ] = dose if it differs, or a comment.

SMILES	MEKK3 PB1 HTS	PREPL inh	UBC13 polyUb	MEKK2 mut-MEK5	Apaf-1 inh	MEKK2wt PB1 HTS	MEKK2wt confirm	MEKK2mut confirm	MEKK3 confirm
C=CCN1c2ccccc2[C@]23C[C@@H](C(=O)OC)N(C(=O)c4ccco4)C2=NC(C(=O)OC)=C(C(=O)OC)[C@H]13	128.0*	-0.4	-7.0	2.0	5.6	145.0*	95.0	-9.0	97.0
CC(C)c1ccc(/C=N/n2c(COc3ccccc3)n[nH]c2=S)cc1	105.0	-10.3	-18.5	1.0	22.6	102.0	.	.	.
CCN1CCN(Cc2ccc(NC(=O)c3cc(NC(=O)N4CCNC4=O)cc(OC)c3)cc2C(F)(F)F)CC1	113.0	-19.5	16.2	7.0	10.6	99.0	.	.	.
O=C(NCCn1cccn1)C1CCC(=O)N(CCc2ccccc2)C1 (centres undefined)	96.0	5.4	0.0	5.0	-11.3	99.0	.	.	.
COc1ccc(CN2C(=NC(=O)C3CCCO3)SC3CS(=O)(=O)CC32)cc1 (centres undefined)	96.0	-5.2	3.3	1.0	-2.1	96.0	.	.	.
COc1ccc2c(Cl)c(C(=O)N/N=C/c3ccc4c(c3)OCO4)sc2c1	91.0	-3.3	-5.9	2.0	7.7	93.0	.	.	.
COc1cc(/C=N/n2cnnc2)ccc1OC(=O)c1ccncc1	56.0*[inhibitor]	4.5	1.5	-9.0	5.9	70.0	97.0	-5.0	98.0
COc1ccc(CCC(=O)Nc2cc(Cl)ccc2N2CCN(C)CC2)cc1	101.0	-0.5	1.3	25.0*	3.0	117.0	124.0	14.0	108.0
COc1ccc(Nc2nc(-c3cccc([N+](=O)[O-])c3)nc3ccccc23)cc1	126.0	27.5	-3.8	3.0	3.1	141.0*	107.0	-1.0	102.0
CCC1(c2ccc(Cl)cc2)NC(=S)N(c2ccccc2)N1 (centres undefined)	128.0*	8.7	-1.1	0.0	-7.1	107.0	98.0	-2.0	99.0
Cc1ccccc1OCC(=O)NNC(=O)C1CC(=O)N(c2ccc3c(c2)OCCO3)C1 (centres undefined)	.	5.6	-1.9	.	3.0	.	.	.	.
C[C@@]12CCC3[C@@](CCC4[C@@]3(C)CCC[C@@]4(C)C(=O)N3CCCCC3)(CC1=O)C2 (some centres undefined)	.	0.8	2.0	.	7.9	.	.	.	.
CCOc1ccc(CN(C)CC(=O)NNC(=O)c2ccc(Cl)cc2)cc1OC	128.0*	0.5	-9.3	-1.0	-14.4	98.0	100.0	-7.0	97.0
O=C(NNc1c2ccccc2nc2ccccc12)c1ccc(O)cc1O	.	41.4	-149.4	.	11.7	.	.	.	.
OC(CCCN1CCC(O)(c2ccc(Cl)cc2)CC1)c1ccc(F)cc1 (centres undefined)	90.0	-19.2	4.7	4.0	-1.8	93.0	.	.	.
COc1ccc(C(N)CCc2ccco2)cc1 (centres undefined)	113.0	32.4	7.3	27.0*	7.7	132.0	119.0	15.0	98.0
CC[N+]1(C)CCC(=C2c3ccccc3CC(=O)c3sccc32)CC1 (centres undefined)	105.0	3.7	-0.2	3.0	-10.6	108.0	.	.	.
COc1ccc(NS(=O)(=O)c2cccc3cccnc23)cc1	72.0*[inhibitor]	0.9	-7.5	-2.0	18.7	89.0	107.0	6.0	107.0
Cc1cc(NS(=O)(=O)c2ccc(NC(=O)CSc3nnc(-c4ccco4)n3N)cc2)nc(C)n1	99.0	-1.7	-5.2	19.0	4.6	114.0	.	.	.
C/C(=C\c1ccccc1)CN1CCC(C(=O)N2CCCCC2)CC1	138.0*	27.0	-2.1	3.0	-11.0	109.0	104.0	4.0	102.0
COc1ccccc1C(CCNCc1ccc(N(C)C)cc1)c1ccc(OC(C)C)cc1 (centres undefined)	117.0	17.5	32.5	61.0*	31.8	229.0*	160.0	30.0	107.0
O=C(c1ccccc1)C1CCN(C(=O)c2cccs2)CC1	96.0	-4.2	-8.1	-5.0	0.5	98.0	.	.	.
CCC1(c2ccc(Cl)cc2)NC(=O)N(CC(=O)N2CCN(C(=O)c3ccco3)CC2)C1=O (centres undefined)	.	18.2	-7.6	.	13.5	.	.	.	.
Cc1cc(Nc2ccccc2)nc(N2CCOCC2)n1	101.0	1.4	2.3	2.0	-4.8	103.0	.	.	.
CC(=O)c1ccc(N(C(=O)c2ccco2)C(C(=O)NC2CCCC2)c2cccs2)cc1 (centres undefined)	101.0	7.5	-0.6	-4.0	17.3	97.0	.	.	.
SMILES	MEKK3 PB1 HTS	PREPL inh	UBC13 polyUb	MEKK2 mut-MEK5	Apaf-1 inh	MEKK2wt PB1 HTS	MEKK2wt confirm	MEKK2mut confirm	MEKK3 confirm
CC(=O)Nc1ccc(N=Cc2c(O)c(C(=O)Nc3ccccc3)cc3ccccc23)cc1	76.0	5.3	-96.3	20.0	4.4	10.0*[inhibitor]	87.0	-10.0	101.0
Cc1ccc(NC(=O)CN(C)C(=O)CN2C(=O)NC(C)(c3ccccc3)C2=O)cc1 (centres undefined)	79.0*[inhibitor]	3.4	4.9	-5.0	-17.2	91.0	101.0	3.0	101.0
C/C(=N\N=C\c1ccc(N(C)C)cc1)c1cccc([N+](=O)[O-])c1	73.0*[inhibitor]	4.5	-0.7	-1.0	13.8	99.0	104.0	11.0	108.0
COc1ccc(CCNC(=O)CN2CCCc3ccccc32)cc1OC	98.0	1.0	-1.8	0.0	-0.2	98.0	.	.	.
COc1ccc(/C=C/C(=O)Oc2ccc(C)cc2)cc1	109.0	10.4	-0.4	9.0	5.3	112.0	.	.	.
Cc1[nH]n(-c2ccccc2)c(=O)c1/C=N/NC(=O)C(C)C	105.0	4.4	-22.9	-1.0	12.7	102.0	.	.	.
COc1ccc(NC(=O)CSCC(=O)N2c3ccccc3CCc3ccccc32)cc1	148.0*	5.5	9.6	-1.0	12.4	100.0	101.0	-1.0	99.0
O=C(NC1CCCC1)c1ccc2c(c1)N(Cc1ccccc1)CCS2	99.0	19.1	38.4	-2.0	14.8	100.0	.	.	.
COc1ccc(C2CC(c3cccs3)=NN2c2ccc(C=O)cc2)cc1 (centres undefined)	88.0	10.5	.	-4.0	.	63.0*[inhibitor]	82.0	-16.0	99.0
COc1cc(/C=C2\SC(=S)N(Nc3ccccc3)C2=O)ccc1O	94.0	-126.7	-113.7	-3.0	11.4	58.0	.	.	.
COc1ccc(CCC(=O)Nc2ccc(-c3noc(-c4ccc(OC)c(OC)c4)n3)cc2)cc1	124.0*	-8.4	-4.8	6.0	-2.7	123.0	111.0	3.0	106.0
Cc1no[n+]([O-])c1COc1ccc(/C=C(\C#N)C(N)=O)cc1	134.0*	-6.0	-10.4	1.0	-2.3	104.0	105.0	3.0	100.0
COc1ccccc1C1C(C(C)=O)=C(O)C(=O)N1CCc1ccccc1 (centres undefined)	42.0*[inhibitor]	-3.0	-13.8	-17.0	17.0	10.0*[inhibitor]	110.0	5.0	106.0
